Data on 19 molecules can be found in ChEMBL document CHEMBL1143074, “Symplocamide A, a potent cytotoxin and chymotrypsin inhibitor from the marine Cyanobacterium Symploca sp” (J Nat Prod, 2008).

Activity calls are given as the source filed them. The calls are words filed in the database; no cut-off is given here.

Test [1] can be described thus: Inhibition of trypsin. An outline of the steps: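 Trypsin (0.0023 mg/mL final, 2.75 BAEE U) was added to 0.45 mM BAEE in 64 mM NaH2PO4 pH 7.6 at 25 °C. Compound was premixed with substrate from a 1:2 EtOH dilution series (final 4.5 × 10-4 to 6.8 × 10^-6 M), against an EtOH blank. N-benzoyl-L-arginine formation was read at 253 nm for 5 min, and the 0.5–2 min interval was analyzed.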

A short description of test [2]: Inhibition of chymotrypsin at 10 uM.
Test [3] can be described thus: Inhibition of trypsin at 10 uM.
Test [4] can be described thus: Inhibition of chymotrypsin. Put shortly: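 Spectrophotometric assay: 0.0025 mg/mL chymotrypsin (0.0086 U) with 0.53 mM BTEE in 38 mM Tris-HCl pH 7.8, 53 mM CaCl2, 0.5 mM HCl and 32% MeOH at 25 °C. Inhibitor (from MeOH dilutions, final 6.25 × 10-5 to 7.5 × 10^-9 M) was equilibrated with substrate before enzyme addition. Absorbance at 256 nm was followed for 5 min, and the 0.5–1.5 min interval was analyzed.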

Consider `CC(C)C[C@@H](NC(=O)[C@H](O)COS(=O)(=O)O)C(=O)N[C@@H]1C(=O)N[C@@H](CCCNC(=N)N)C(=O)N[C@H]2CC[C@@H](O)N(C2=O)[C@@H](CC(C)C)C(=O)N(C)[C@@H](Cc2ccc(O)cc2)C(=O)N[C@@H](C(C)C)C(=O)O[C@@H]1C`, for which half-maximal inhibition in test [1] (IC50) required 9.6 nM.
Turning to `CC(C)[C@H](NC(=O)[C@@H](C)NC(=O)[C@H](CCCc1ccc(O)cc1)NC(=O)[C@H](O)CO)C(=O)N[C@@H]1C(=O)N[C@@H](CCc2ccc(O)cc2)C(=O)N[C@H]2CC[C@@H](O)N(C2=O)[C@@H]([C@@H](C)O)C(=O)N(C)[C@@H](Cc2ccc(O)c(Br)c2)C(=O)N[C@@H](C(C)C)C(=O)O[C@@H]1C`, the outcome in test [2] and in test [3] was inactive.
In the case of `CCC(=O)N[C@@H](CCC(N)=O)C(=O)N1CC(C)[C@@H]2OC(=O)[C@H]([C@@H](C)CC)NC(=O)[C@H](Cc3ccc(O)cc3)N(C)C(=O)[C@H]([C@@H](C)CC)N3C(=O)[C@H](CC[C@H]3O)NC(=O)[C@H](CC(C)C)NC(=O)[C@H]21` (stereo partly specified), the result in test [2] and in test [3] was inactive.
In the case of `CCCC(=O)N[C@@H](CC(C)C)C(=O)N[C@@H](CCC(=O)O)C(=O)N[C@@H]1C(=O)N[C@@H](Cc2ccc(O)cc2)C(=O)N[C@H]2CC[C@@H](O)N(C2=O)[C@@H](C(C)C)C(=O)N(C)[C@@H](Cc2ccccc2)C(=O)N[C@@H]([C@@H](C)CC)C(=O)O[C@@H]1C`, the result in test [2] and in test [3] was inactive.
With `CCCC(=O)N[C@@H](Cc1ccccc1)C(=O)N[C@@H](CCC(=O)O)C(=O)N[C@@H]1C(=O)N[C@@H](CCC(=O)O)C(=O)N[C@H]2CC[C@@H](O)N(C2=O)[C@@H](C(C)C)C(=O)N(C)[C@@H](Cc2ccccc2)C(=O)N[C@@H]([C@@H](C)CC)C(=O)O[C@@H]1C`, the result in test [2] and in test [3] was inactive.
For the molecule `CC[C@H](C)[C@@H]1NC(=O)[C@H](Cc2ccc(OC)cc2)N(C)C(=O)[C@H]([C@@H](C)O)N2C(=O)[C@H](CC[C@H]2O)NC(=O)[C@H](CC(C)C)NC(=O)[C@@H](NC(=O)[C@H](CCC(N)=O)NC(=O)[C@@H]2CCC(=O)N2)[C@@H](C)OC1=O`, the outcome in test [2] and in test [3] was inactive.
`CC[C@H](C)[C@@H]1NC(=O)[C@H](Cc2ccc(O)cc2)N(C)C(=O)[C@H]([C@@H](C)CC)N2C(=O)C(CCC2O)NC(=O)[C@H](CC(C)C)NC(=O)[C@@H]2C(OC1=O)C(C)CN2C(=O)[C@H](CCC(N)=O)NC(C)=O` (stereo in doubt; form 2): the result in test [2] and in test [3] was inactive.
Regarding `CC[C@H](C)[C@@H]1NC(=O)[C@H](Cc2ccccc2)N(C)C(=O)[C@H]([C@@H](C)CC)N2C(=O)[C@H](CC[C@H]2O)NC(=O)[C@H](CCCNC(=N)N)NC(=O)[C@@H](NC(=O)[C@H](O)COS(=O)(=O)O)[C@@H](C)OC1=O` [CYANOPEPTOLIN S], in test [1], the IC50 (as a rule, the point on the concentration scale where inhibition reaches its midpoint) was 240 nM.
In the case of `CC(C)[C@@H]1NC(=O)[C@H](Cc2ccc(O)cc2)N(C)C(=O)[C@H](Cc2ccccc2)N2C(=O)[C@H](CC[C@H]2O)NC(=O)[C@H](CCCNC(=N)N)NC(=O)[C@@H](NC(=O)[C@@H](O)COS(=O)(=O)O)[C@@H](C)OC1=O` [MICROPEPTIN 90], the result in test [2] was inactive. The molecule further had an IC50 in test [1] of 2080 nM.
For `CCCCCCCC(=O)N[C@@H](CCC(=O)O)C(=O)N[C@@H]1C(=O)N[C@@H](CCCCN)C(=O)N[C@H]2CC[C@@H](O)N(C2=O)[C@@H](CC(C)C)C(=O)N(C)[C@@H](Cc2ccc(O)cc2)C(=O)N[C@@H](C(C)C)C(=O)O[C@@H]1C` [MICROPEPTIN A] the same measures were “inactive” and 70 nM.
Turning to `CCCCCC(=O)N[C@@H](CCC(=O)O)C(=O)N[C@@H]1C(=O)N[C@@H](CCCNC(=N)N)C(=O)N[C@H]2CC[C@@H](O)N(C2=O)[C@@H](CC(C)C)C(=O)N(C)[C@@H](Cc2ccc(O)cc2)C(=O)N[C@@H](C(C)C)C(=O)O[C@@H]1C` [MICROPEPTIN B], the outcome in test [2] was inactive. This molecule also registered a concentration for half-maximal inhibition (IC50) in test [1] of 260 nM.
For `CC(=O)N[C@@H](CCC(N)=O)C(=O)N[C@@H]1C(=O)N[C@@H](CC(C)C)C(=O)N[C@H]2CC[C@@H](O)N(C2=O)[C@@H](Cc2ccccc2)C(=O)N(C)[C@@H](Cc2ccc(O)cc2)C(=O)N[C@@H](C(C)C)C(=O)O[C@@H]1C` [NOSTOPEPTIN BN920], the result in test [3] was inactive. Moreover, the midpoint of inhibition in test [4], the IC50, lay at 110 nM.
For the molecule `CC[C@H](C)[C@@H]1NC(=O)[C@H](Cc2ccc(O)cc2)N(C)C(=O)[C@H](CC(C)C)N2C(=O)[C@H](CC[C@H]2O)NC(=O)[C@H](CC(C)C)NC(=O)[C@@H]2[C@@H](OC1=O)C(C)CN2C(=O)[C@H](CCC(N)=O)NC(C)=O` (stereo partly specified) [NOSTOPEPTIN E], the result in test [3] was inactive. It took 3600 nM to reach half-maximal inhibition in test [4] (IC50).
For `CC[C@H](C)[C@@H]1NC(=O)[C@H](Cc2ccc(O)cc2)N(C)C(=O)[C@H](CC(C)C)N2C(=O)[C@H](CC[C@H]2OC)NC(=O)[C@H](CC(C)C)NC(=O)[C@@H]2[C@@H](OC1=O)C(C)CN2C(=O)[C@H](CCC(N)=O)NC(C)=O` (stereo partly specified) [NOSTOPEPTIN F], in test [3], the result was inactive. This molecule also registered an IC50 in test [4] of 3800 nM.
As to `CC[C@H](C)[C@@H]1NC(=O)[C@H](Cc2ccc(OC)cc2)N(C)C(=O)[C@H](CC(C)C)N2C(=O)[C@H](CC[C@H]2O)NC(=O)[C@H](CC(C)C)NC(=O)[C@@H]2[C@@H](OC1=O)C(C)CN2C(=O)[C@H](CCC(N)=O)NC(C)=O` (stereo partly specified) [NOSTOPEPTIN I], in test [3], the outcome was inactive. In test [4], this molecule had an IC50 of 3500 nM.
Take `CC[C@H](C)[C@@H]1NC(=O)[C@H](Cc2ccc(OC)cc2)N(C)C(=O)[C@H](CC(C)C)N2C(=O)[C@H](CC[C@H]2OC)NC(=O)[C@H](CC(C)C)NC(=O)[C@@H]2[C@@H](OC1=O)C(C)CN2C(=O)[C@H](CCC(N)=O)NC(C)=O` (stereo partly specified) [NOSTOPEPTIN J]: the outcome in test [3] was inactive. In test [4], this molecule gave an IC50 of 3200 nM.
Regarding `CC[C@@H](C)[C@@H]1NC(=O)[C@H](Cc2ccc(OC)cc2)N(C)C(=O)[C@H]([C@@H](C)CC)N2C(=O)[C@H](CC[C@H]2O)NC(=O)[C@H](CCc2ccc(O)cc2)NC(=O)[C@@H](NC(=O)[C@H](CCc2ccc(O)cc2)NC(=O)[C@@H](COS(=O)(=O)O)OC)[C@@H](C)OC1=O` [OSCILLAPEPTIN A], the outcome in test [3] was inactive. 1890 nM corresponded to half-maximal inhibition in test [4] (IC50).
As to `CC[C@H](C)[C@@H]1NC(=O)[C@H](Cc2ccc(OC)cc2)N(C)C(=O)[C@H]([C@@H](C)O)N2C(=O)[C@H](CC[C@H]2O)NC(=O)[C@H](CC(C)C)NC(=O)[C@@H](NC(=O)[C@H](CCC(N)=O)NC(=O)[C@@H](NC(=O)[C@@H](O)CO)C(C)C)[C@@H](C)OC1=O` [PLANKTOPEPTIN BL1061], the outcome in test [3] was inactive. Further, the IC50 in test [4] was found to be 2100 nM.
Taken in the same sequence, the figures for `CC[C@H](C)[C@@H]1NC(=O)[C@H](Cc2ccc(OC)cc2)N(C)C(=O)[C@H]([C@@H](C)O)N2C(=O)[C@H](CC[C@H]2O)NC(=O)[C@H](CC(C)C)NC(=O)[C@@H](NC(=O)[C@H](CCC(N)=O)NC(=O)[C@H](CCc2ccc(O)cc2)NC(=O)[C@@H](O)CO)[C@@H](C)OC1=O` [PLANKTOPEPTIN BL1125] were “inactive” and 800 nM.
